Results published in ChEMBL document CHEMBL1155942, “Synthesis and evaluation in vitro and in vivo of a 11C-labeled cyclooxygenase-2 (COX-2) inhibitor” (Bioorg Med Chem, 2008).

Assays:
Adrenal [1] = assay: Biodistribution in Wistar rat adrenal at ~20 MBq, iv after 60 mins; type: ADME, organism-based, Adrenal tissue; conditions: in vivo, 1 h
How it was run: (§1)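 Male Wistar rats, housed under standard conditions. Each received about 20 MBq of radiotracer iv in 0.5 mL saline with 10% ethanol. Animals were killed at 5 or 60 min post injection, and organs were excised and weighed. Activity was gamma-counted, decay-corrected and calibrated against injected-tracer aliquots, then expressed as %ID/g. Mean ± SD, four animals per time point.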

[2] = Metabolic stability in Wistar rat plasma at 30 MBq, iv after 20 mins; type: ADME, organism-based; conditions: read-out: Stability
How it was run: (§2)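 After iv radiotracer, arterial blood was drawn through a femoral artery catheter. Plasma was separated by centrifugation (3 min, 11,000g). Proteins were precipitated with ice-cold methanol (1.5 parts per part plasma) and centrifuged again. Supernatants were analysed by HPLC for the fraction of intact radiotracer over time.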

Heart [3] = assay: Biodistribution in Wistar rat heart at ~20 MBq, iv after 60 mins; type: ADME, organism-based; conditions: in vivo, 1 h; how it was run: as §1
Muscle tissue [4] = assay: Biodistribution in Wistar rat muscle at ~20 MBq, iv after 60 mins; type: ADME, organism-based; conditions: in vivo, 1 h; how it was run: as §1
Lung [5] = assay: Biodistribution in Wistar rat lung at ~20 MBq, iv after 5 mins; type: ADME, organism-based; conditions: in vivo; how it was run: as §1
Spleen [6] = assay: Biodistribution in Wistar rat spleen at ~20 MBq, iv after 60 mins; type: ADME, organism-based; conditions: in vivo, 1 h; how it was run: as §1
Harderian gland [7] = assay: Biodistribution in Wistar rat harderian gland at ~20 MBq, iv after 60 mins; type: ADME, organism-based; conditions: in vivo, 1 h; how it was run: as §1
[8] = Biodistribution in Wistar rat brown adipose tissue at ~20 MBq, iv after 5 mins; type: ADME, organism-based; conditions: in vivo; how it was run: as §1
Spleen [9] = assay: Biodistribution in Wistar rat spleen at ~20 MBq, iv after 5 mins; type: ADME, organism-based; conditions: in vivo; how it was run: as §1
[10] = Biodistribution in Wistar rat brown adipose tissue at ~20 MBq, iv after 60 mins; type: ADME, organism-based; conditions: in vivo, 1 h; how it was run: as §1
Brain [11] = assay: Biodistribution in Wistar rat brain at ~20 MBq, iv after 60 mins; type: ADME, organism-based; conditions: in vivo, 1 h; how it was run: as §1
[12] = Biodistribution in Wistar rat white adipose tissue at ~20 MBq, iv after 60 mins; type: ADME, organism-based; conditions: in vivo, 1 h; how it was run: as §1
[13] = Metabolic stability in Wistar rat plasma at 30 MBq, iv after 1 min; type: ADME, organism-based; conditions: read-out: Stability; how it was run: as §2
Femur [14] = assay: Biodistribution in Wistar rat femur at ~20 MBq, iv after 5 mins; type: ADME, organism-based; conditions: in vivo; how it was run: as §1
Heart [15] = assay: Biodistribution in Wistar rat heart at ~20 MBq, iv after 5 mins; type: ADME, organism-based; conditions: in vivo; how it was run: as §1
Thymus [16] = assay: Biodistribution in Wistar rat thymus at ~20 MBq, iv after 5 mins; type: ADME, organism-based; conditions: in vivo; how it was run: as §1
Adrenal [17] = assay: Biodistribution in Wistar rat adrenal at ~20 MBq, iv after 5 mins; type: ADME, organism-based, Adrenal tissue; conditions: in vivo; how it was run: as §1
Muscle tissue [18] = assay: Biodistribution in Wistar rat muscle at ~20 MBq, iv after 5 mins; type: ADME, organism-based; conditions: in vivo; how it was run: as §1
Kidney [19] = assay: Biodistribution in Wistar rat kidney at ~20 MBq, iv after 5 mins; type: ADME, organism-based; conditions: in vivo; how it was run: as §1
[20] = Metabolic stability in human HT29 cells bearing mouse plasma at 20 MBq, iv after 20 mins; type: ADME, organism-based, HT-29; conditions: read-out: Stability; how it was run: as §2
Testes [21] = assay: Biodistribution in Wistar rat testes at ~20 MBq, iv after 60 mins; type: ADME, organism-based, Testis; conditions: in vivo, 1 h; how it was run: as §1
[22] = Metabolic stability in human HT29 cells bearing mouse plasma at 20 MBq, iv after 30 mins; type: ADME, organism-based, HT-29; conditions: read-out: Stability; how it was run: as §2
Blood [23] = assay: Biodistribution in Wistar rat blood at ~20 MBq, iv after 5 mins; type: ADME, organism-based; conditions: in vivo; how it was run: as §1
[24] = Metabolic stability in human HT29 cells bearing mouse plasma at 20 MBq, iv after 10 mins; type: ADME, organism-based, HT-29; conditions: read-out: Stability; how it was run: as §2
Lung [25] = assay: Biodistribution in Wistar rat lung at ~20 MBq, iv after 60 mins; type: ADME, organism-based; conditions: in vivo, 1 h; how it was run: as §1
[26] = Metabolic stability in Wistar rat plasma at 30 MBq, iv after 5 mins; type: ADME, organism-based; conditions: read-out: Stability; how it was run: as §2
[27] = Metabolic stability in human HT29 cells bearing mouse plasma at 20 MBq, iv after 5 mins; type: ADME, organism-based, HT-29; conditions: read-out: Stability; how it was run: as §2
[28] = Biodistribution in Wistar rat white adipose tissue at ~20 MBq, iv after 5 mins; type: ADME, organism-based; conditions: in vivo; how it was run: as §1
Femur [29] = assay: Biodistribution in Wistar rat femur at ~20 MBq, iv after 60 mins; type: ADME, organism-based; conditions: in vivo, 1 h; how it was run: as §1
Liver [30] = assay: Biodistribution in Wistar rat liver at ~20 MBq, iv after 5 mins; type: ADME, organism-based; conditions: in vivo; how it was run: as §1
Kidney [31] = assay: Biodistribution in Wistar rat kidney at ~20 MBq, iv after 60 mins; type: ADME, organism-based; conditions: in vivo, 1 h; how it was run: as §1
[32] = Metabolic stability in Wistar rat plasma at 30 MBq, iv after 60 mins; type: ADME, organism-based; conditions: read-out: Stability; how it was run: as §2
[33] = Metabolic stability in human HT29 cells bearing mouse plasma at 20 MBq, iv after 60 mins; type: ADME, organism-based, HT-29; conditions: read-out: Stability; how it was run: as §2
Liver [34] = assay: Biodistribution in Wistar rat liver at ~20 MBq, iv after 60 mins; type: ADME, organism-based; conditions: in vivo, 1 h; how it was run: as §1
Testes [35] = assay: Biodistribution in Wistar rat testes at ~20 MBq, iv after 5 mins; type: ADME, organism-based, Testis; conditions: in vivo; how it was run: as §1
Pancreas [36] = assay: Biodistribution in Wistar rat pancreas at ~20 MBq, iv after 60 mins; type: ADME, organism-based; conditions: in vivo, 1 h; how it was run: as §1
Thymus [37] = assay: Biodistribution in Wistar rat thymus at ~20 MBq, iv after 60 mins; type: ADME, organism-based; conditions: in vivo, 1 h; how it was run: as §1
[38] = Metabolic stability in Wistar rat plasma at 30 MBq, iv after 30 mins; type: ADME, organism-based; conditions: read-out: Stability; how it was run: as §2
[39] = Metabolic stability in Wistar rat plasma at 30 MBq, iv after 10 mins; type: ADME, organism-based; conditions: read-out: Stability; how it was run: as §2
Pancreas [40] = assay: Biodistribution in Wistar rat pancreas at ~20 MBq, iv after 5 mins; type: ADME, organism-based; conditions: in vivo; how it was run: as §1
Harderian gland [41] = assay: Biodistribution in Wistar rat harderian gland at ~20 MBq, iv after 5 mins; type: ADME, organism-based; conditions: in vivo; how it was run: as §1
Blood [42] = assay: Biodistribution in Wistar rat blood at ~20 MBq, iv after 60 mins; type: ADME, organism-based; conditions: in vivo, 1 h; how it was run: as §1
[43] = Metabolic stability in human HT29 cells bearing mouse plasma at 20 MBq, iv after 1 min; type: ADME, organism-based, HT-29; conditions: read-out: Stability; how it was run: as §2
Brain [44] = assay: Biodistribution in Wistar rat brain at ~20 MBq, iv after 5 mins; type: ADME, organism-based; conditions: in vivo; how it was run: as §1

CS(=O)(=O)c1ccc(C2=C(c3ccc(O[11CH3])cc3)CCC2)cc1
Drug uptake (Adrenal [1]): 0.57 % ID/g
remaining at 20 min [2]: 26%
Drug uptake (Heart [3]): 0.16 % ID/g
Drug uptake (Muscle tissue [4]): 0.11 % ID/g
Drug uptake (Lung [5]): 0.59 % ID/g
Drug uptake (Spleen [6]): 0.21 % ID/g
Drug uptake (Harderian gland [7]): 0.42 % ID/g
Drug uptake [8]: 1.89 % ID/g
Drug uptake (Spleen [9]): 0.32 % ID/g
Drug uptake [10]: 0.67 % ID/g
Drug uptake (Brain [11]): 0.11 % ID/g
Drug uptake [12]: 0.52 % ID/g
remaining at 1 min [13]: 97%
Drug uptake (Femur [14]): 0.34 % ID/g
Drug uptake (Heart [15]): 0.5 % ID/g
Drug uptake (Thymus [16]): 0.64 % ID/g
Drug uptake (Adrenal [17]): 1.33 % ID/g
Drug uptake (Muscle tissue [18]): 0.32 % ID/g
Drug uptake (Kidney [19]): 0.62 % ID/g
remaining at 20 min [20]: 8%
Drug uptake (Testes [21]): 0.09 % ID/g
remaining at 0.5 h [22]: 5%
Drug uptake (Blood [23]): 0.23 % ID/g
remaining at 10 min [24]: 17%
Drug uptake (Lung [25]): 0.19 % ID/g
remaining at 5 min [26]: 57%
remaining at 5 min [27]: 40%
Drug uptake [28]: 0.53 % ID/g
Drug uptake (Femur [29]): 0.19 % ID/g
Drug uptake (Liver [30]): 1.35 % ID/g
Drug uptake (Kidney [31]): 0.26 % ID/g
remaining at 1 h [32]: 18%
remaining at 1 h [33]: 2%
Drug uptake (Liver [34]): 0.76 % ID/g
Drug uptake (Testes [35]): 0.2 % ID/g
Drug uptake (Pancreas [36]): 0.52 % ID/g
Drug uptake (Thymus [37]): 0.2 % ID/g
remaining at 0.5 h [38]: 22%
remaining at 10 min [39]: 35%
Drug uptake (Pancreas [40]): 0.78 % ID/g
Drug uptake (Harderian gland [41]): 1.06 % ID/g
Drug uptake (Blood [42]): 0.18 % ID/g
remaining at 1 min [43]: 95%
Drug uptake (Brain [44]): 0.59 % ID/g
